Shown are actives, neighbours in structure and some others; about 3% of the full set was active somewhere.
S1P1 ag-PAM: S1P1 agonists and agonism potentiators, primary screen, cell-based, primary and confirmation screens, CRE-bla reporter. AID 449, 2006. 56,000 tested, 0.57% active. activation, % at 9.5 µM. S1P1 CRE-bla cells, forskolin, beta-lactamase FRET, potentiator mode; S1P1 agonist co-added at EC20, 2 nM; 100% = saturating reference agonist, 0% = basal;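 active = activation above a cutoff set at the mean activation of all tested compounds plus 3 SD, cut at about 54% in these data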;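 also: forskolin at 4 µM as EC80 and the EC20 agonist is SEW2871; 100% = SEW2871 at its EC100 plus forskolin at EC80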
5-HT1A blocker: human 5-HT1a receptor antagonists, primary screen, cell-based, CHO, Ga15 NFAT-bla reporter; 5-hydroxytryptamine receptor 1A (Homo sapiens), P08908; CHO 5-HT1a Ga15 NFAT-bla reporter, antagonist mode; inhibition, % at 10 µM; 62,000 tested, 0.68% active; AID 612, 2007;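 active = inhibition above the mean of all tested compounds plus 3 SD, cut at about 43% in these data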;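 also: receptor stimulated by 5-CT agonist at 100 nM near EC80; beta-lactamase reporter measured by ratiometric fluorescence of a cleavable substrate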
S1P3 ag: human S1P3 receptor agonists, primary screen, cell-based, primary and confirmation, NFAT-BLA reporter | Sphingosine 1-phosphate receptor 3 (Homo sapiens), Q99500 | S1P3 NFAT-BLA reporter cells, agonism, FRET ratio; relative to 1 µM S1P, basal subtracted | activation, % at 4.5 µM | 60,000 tested, 0.1% active;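 active = activation above the screen-wide mean plus 3 SD, cut at about 4.5% in these data, passing the limit was not always enough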
Target sequence (Q99500 whole entry, looked up): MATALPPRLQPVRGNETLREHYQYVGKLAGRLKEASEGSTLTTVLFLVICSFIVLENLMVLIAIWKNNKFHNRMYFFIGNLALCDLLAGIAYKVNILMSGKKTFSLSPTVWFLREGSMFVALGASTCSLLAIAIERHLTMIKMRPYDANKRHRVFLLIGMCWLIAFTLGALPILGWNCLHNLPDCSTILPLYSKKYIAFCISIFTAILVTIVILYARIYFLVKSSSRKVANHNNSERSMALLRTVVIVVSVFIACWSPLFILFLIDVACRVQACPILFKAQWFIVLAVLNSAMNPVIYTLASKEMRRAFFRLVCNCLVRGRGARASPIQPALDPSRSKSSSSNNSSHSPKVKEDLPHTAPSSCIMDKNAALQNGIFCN
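Measure – % activation relative to 1 µM S1P (100%), per plate · System – stable CHO line with human S1P3, Gα16, NFAT-BLA reporter · Timing – cells plated overnight, compound 4 h 37 °C, substrate 2 h RT · Technique – fluorescent BLA substrate, ex 405 nm, em 460/535 nm ratio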
HTR1A agonist: human 5-HT1a receptor agonists, primary screen, cell-based, CHO, Ga15 NFAT-bla reporter | 5-hydroxytryptamine receptor 1A (Homo sapiens), P08908 | CHO 5-HT1a Ga15 NFAT-bla reporter, FRET ratio; 0% basal, 100% maximal reference agonist | activation, % at 10 µM | 65,000 tested, 0.56% active;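 active = activation above the screen-wide mean activation plus 3 SD, cut at about 19% in these data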;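 also: 0% = DMSO wells and 100% = 5-CT at EC100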
5HT1E antag: 5-HT1E receptor antagonists, primary screen, cell-based, HTS; 5-hydroxytryptamine receptor 1E (Homo sapiens), P28566; AID 571, 2007; 65,000 tested, 0.99% active; CHO 5-HT1E Ga15 NFAT-bla reporter, FRET, antagonist; inhibition, % at 6 µM;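 active = inhibition above a set limit, the mean inhibition across every tested compound plus 3 SD, cut at about 29% in these data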;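 also: signal is the 460 over 535 nm emission ratio of beta-lactamase substrate; 0% = agonist plus DMSO wells and 100% = wells without agonist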
HTR1E agonist: 5-HT1E receptor agonists, primary screen, cell-based, HTS | 5-hydroxytryptamine receptor 1E (Homo sapiens), P28566 | CHO 5-HT1E Ga15 NFAT-bla reporter, FRET; 0% DMSO wells, 100% control agonist wells | activation, % at 6 µM | 65,000 tested, 0.69% active | AID 574, 2007;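 active = activation above a set limit, the screen-wide mean activation plus 3 SD, cut at about 8.5% in these data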;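 also: 100% = positive control agonist at 1 µM giving full maximal response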
Starred values were filed as active, the others as inactive; nt = no result shown.

SMILES | S1P1 ag-PAM | 5-HT1A blocker | S1P3 ag | HTR1A agonist | 5HT1E antag | HTR1E agonist
O=C(CSc1nnc(-c2ccc(O)cc2)o1)N1CCOCC1 | -4 | 1 | 0 | -1 | 7 | 0
CSCCC(NS(=O)(=O)c1ccc2c(c1)oc(=O)n2C)C(=O)NC1CCC(C)CC1 (configuration not stated) | 4 | 16 | -2 | -3 | -5 | 1
CCC(C)(C(=O)NC1CCCCC1)N(Cc1ccco1)C(=O)c1ccc2c(c1)OCO2 (configuration not stated) | 3 | 44* | -1 | -1 | -6 | -1
CN(c1ccccc1)c1nc(N2CCCC2)nc(-n2ccnc2)n1 | 0 | 53* | -2 | 1 | 14 | 0
CS(=O)(=O)c1nc(-c2ccco2)cc(C(F)(F)F)n1 | nt | 103* | nt | -5 | 100* | -1
COc1cccc(-c2nc(-c3ccc(NC(=O)c4cccnc4)cc3)no2)c1 | 60* | -2 | -1 | -4 | 6 | 0
COc1ccc(N(CC(=O)Nc2cc(Cl)ccc2OC)S(=O)(=O)c2c(C)noc2C)cc1 | -20 | 23 | 0 | -2 | 35* | 0
CC1=C(C(=O)Nc2ccccn2)C(c2cccnc2)n2nnnc2N1 (configuration not stated) | -32 | -4 | -1 | -5 | -2 | 1
Cn1cnnc1SCC(=O)Nc1ccccc1Sc1ccccc1 | 7 | -10 | 1 | 311* | -4 | 0
CC(C)CC(=O)NC1(C(F)(F)F)C(=O)Nc2c1c(=O)n(C)c(=O)n2C (configuration not stated) | -18 | -2 | 0 | -3 | 0 | 0
COc1ccc(NS(=O)(=O)c2ccc(OC)c3ccccc23)cn1 | 2 | 1 | 1 | 1 | 3 | 1
Cn1nnc2cc(C(=O)N3CCCCCC3)ccc21 | nt | 4 | nt | -2 | -10 | 0
O=C1CCCC2=C1C(c1ccccc1)CC(=O)N2c1ccccc1 (configuration not stated) | 13 | 3 | -1 | 0 | -1 | 0
CCc1nc(C)c(C#N)c2cc(OC)c(OC)cc12 | -60 | 12 | 0 | 3 | 44* | 0
Cc1cc(N=Cc2cc(Br)ccc2O)no1 | -21 | 1 | 0 | -3 | 0 | 1
Cc1ccc(-c2nn(C)c(=O)c3ccccc23)cc1S(=O)(=O)N1CCCC1 | -50 | 10 | 0 | 0 | 36* | 2
O=C(c1ccco1)N(CCCN1CCOCC1)c1nc(-c2ccc(Cl)cc2)cs1 | 11 | 48* | -2 | -3 | 12 | -1
CC1(C)Cc2cccc(OCC(O)CN3CCN(c4ccccn4)CC3)c2O1 (configuration not stated) | 15 | 11 | 0 | 21* | -4 | 0
Clc1ccc2nc(N3CCNCC3)nc(-c3ccccc3)c2c1 | -50 | nt | 18* | 55* | -4 | 14*
CSc1nc2[nH]c3c(c2c2nnnn12)CCCC3 | -35 | nt | -4 | 1 | 36* | -1
CCOc1ccccc1NC(=O)Cn1nnc(C(=O)NCc2ccco2)c1N | 6 | 34 | -1 | -2 | 73* | -1
CCn1c(SCC(=O)NC2CCCCC2)nc2c(c1=O)SC(C)C2 (configuration not stated) | -2 | 8 | -1 | -1 | -3 | -1
COCCNC(=O)c1cn(C)c(=O)c2cc(OC)c(OC)cc12 | nt | 11 | nt | 0 | 5 | -1
Cc1cc(C)n(-c2ccc(C(=O)NC3=NCCS3)cc2)n1 | 10 | 12 | -1 | 2 | 0 | 2
CCOC(=O)N1CCN(C(=O)CN(c2ccc3c(c2)OCO3)S(C)(=O)=O)CC1 | 5 | 4 | 0 | -1 | 4 | 0
SMILES | S1P1 ag-PAM | 5-HT1A blocker | S1P3 ag | HTR1A agonist | 5HT1E antag | HTR1E agonist
COc1ccc(N2C(=O)CC(NCc3ccncc3)C2=O)cc1 (configuration not stated) | nt | 1 | 0 | -1 | 77* | 0
CN(C)S(=O)(=O)N1CCC(c2ccc(F)cc2)C(COc2ccc3c(c2)OCO3)C1 (configuration not stated) | -12 | 47* | -2 | -1 | 9 | -1
Cc1nc2ccc3nc(NC(=O)C4COc5ccccc5O4)sc3c2s1 (configuration not stated) | 67* | -9 | 0 | -1 | -2 | 0
O=C(NCC1CCCO1)c1cc2n(n1)C(C(F)(F)F)CC(c1ccc(F)cc1)N2 (configuration not stated) | -1 | -8 | 0 | -4 | -7 | 0
O=C(NC1CCCC1)C(c1ccsc1)N(Cc1ccco1)C(=O)Cc1cccs1 (configuration not stated) | 3 | 58* | 0 | -1 | 6 | 0
COC(=O)c1ccc(C)c(NS(=O)(=O)c2ccc3c(c2)OCCO3)c1 | 5 | 33 | -1 | -1 | 60* | -1
CCCOC(=O)c1ccc(Nc2cc(C)nc3ncnn23)cc1 | -8 | -22 | 0 | 105* | -17 | 0
C=CCc1ccccc1OCC(O)CN1CCN(c2ccccc2OC)CC1 (configuration not stated) | nt | 91* | nt | 2 | -1 | 1
Cc1nc(NCCCn2ccnc2)c2oc3ccccc3c2n1 | 15 | 22 | -2 | 0 | 32* | -1
COC(=O)C1=CN(CCCN2CCCC2=O)C=C(C(=O)OC)C1c1ccccc1C(F)(F)F | 111 | -21 | 2 | 25* | -1 | 6
CCCOc1ccc(/C(O)=C2\C(=O)C(=O)N(CCCOC)C23C(=O)N(C)c2ccccc23)cc1 (configuration not stated) | 11 | -3 | -1 | -1 | -1 | 0
COC(=O)c1cc2oc(C)cc2n1CC(=O)N1CCCc2ccccc21 | -3 | 12 | -1 | -2 | -7 | -2
CC(=O)Nc1nc(SCCCc2ccccc2)n[nH]1 | 12 | 16 | -1 | -2 | 4 | 0
C=CCn1c(=O)c2ccccc2n2c(SCc3nc(N)nc(Nc4ccccc4C)n3)nnc12 | -55 | -46 | 0 | 0 | 30* | 0
CCOC(=O)N1CCN(C(=O)CSCC(=O)N=c2sc3ccccc3n2C)CC1 | nt | -17 | nt | 2 | -4 | 1
CCOc1ccc(OCC)c(NC(=O)C2CCCN(c3nc(C)cc(C)n3)C2)c1 (configuration not stated) | 3 | 7 | 0 | 0 | -6 | 0

Screens: PubChem BioAssay, The Scripps Research Institute Molecular Screening Center
